From publication PMC6606825 (Journal of Ginseng Research, 2018)

Test: Pharmacokinetics of CK and its metabolite 20
Assay type: in vivo, healthy Chinese volunteers
Procedure, shortened: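 Healthy adults given one oral tablet dose fasting (overnight, or 10 h in a crossover food-effect arm); 30 subjects from the 100/200/400 mg groups were pooled with 24 from 200 mg fasting periods. Plasma was stored at −70°C, extracted with MTBE plus internal standards and assayed by LC-MS/MS. Cmax was observed and AUClast calculated by linear trapezoid, each divided by dose. The metabolite/parent ratio was also calculated. Genotyping used Sequenom MassARRAY, and log-transformed values were compared by one-way ANOVA.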

[1] = ABCC4 rs1151471 CC, n = 2, mean (SD)

SMILES: CC(C)=CCC[C@](C)(O)[C@H]1CC[C@]2(C)[C@@H]1[C@H](O)C[C@@H]1[C@@]3(C)CC[C@H](O)C(C)(C)[C@@H]3CC[C@]12C [20(S)-PPD, 20(S)-protopanaxadiol]
- 20(S)-PPD AUClast/D (ABCB1 rs1045642 AA, mean (SD)): 0.59 (0.42)
- 20(S)-PPD Cmax/D (ABCB1 rs1045642 AA, mean (SD)): 0.02 (0.02)
- Ratio 20(S)-PPD/CK AUClast/D (ABCB1 rs1045642 AA, mean (SD)): 1.99 (1.55) %
- Ratio 20(S)-PPD/CK Cmax/D (ABCB1 rs1045642 AA, mean (SD)): 0.54 (0.42) %
- 20(S)-PPD AUClast/D (ABCB1 rs1045642 AG, mean (SD)): 0.87 (0.93)
- 20(S)-PPD Cmax/D (ABCB1 rs1045642 AG, mean (SD)): 0.03 (0.03)
- Ratio 20(S)-PPD/CK AUClast/D (ABCB1 rs1045642 AG, mean (SD)): 5.28 (8.05) %
- Ratio 20(S)-PPD/CK Cmax/D (ABCB1 rs1045642 AG, mean (SD)): 1.49 (2.26) %
- 20(S)-PPD AUClast/D (ABCB1 rs1045642 GG, mean (SD)): 0.82 (0.62)
- 20(S)-PPD Cmax/D (ABCB1 rs1045642 GG, mean (SD)): 0.03 (0.02)
- Ratio 20(S)-PPD/CK AUClast/D (ABCB1 rs1045642 GG, mean (SD)): 3.23 (2.77) %
- Ratio 20(S)-PPD/CK Cmax/D (ABCB1 rs1045642 GG, mean (SD)): 0.80 (0.66) %
- 20(S)-PPD AUClast/D (ABCB1 rs1128503 AA, mean (SD)): 0.90 (0.79)
- 20(S)-PPD Cmax/D (ABCB1 rs1128503 AA, mean (SD)): 0.03 (0.03)
- Ratio 20(S)-PPD/CK AUClast/D (ABCB1 rs1128503 AA, mean (SD)): 4.27 (5.15) %
- Ratio 20(S)-PPD/CK Cmax/D (ABCB1 rs1128503 AA, mean (SD)): 1.30 (2.07) %
- 20(S)-PPD AUClast/D (ABCB1 rs1128503 AG, mean (SD)): 0.77 (0.80)
- 20(S)-PPD Cmax/D (ABCB1 rs1128503 AG, mean (SD)): 0.03 (0.03)
- Ratio 20(S)-PPD/CK AUClast/D (ABCB1 rs1128503 AG, mean (SD)): 4.67 (7.55) %
- Ratio 20(S)-PPD/CK Cmax/D (ABCB1 rs1128503 AG, mean (SD)): 1.12 (1.52) %
- 20(S)-PPD AUClast/D (ABCB1 rs1128503 GG, mean (SD)): 0.73 (0.70)
- 20(S)-PPD Cmax/D (ABCB1 rs1128503 GG, mean (SD)): 0.02 (0.02)
- Ratio 20(S)-PPD/CK AUClast/D (ABCB1 rs1128503 GG, mean (SD)): 1.89 (0.94) %
- Ratio 20(S)-PPD/CK Cmax/D (ABCB1 rs1128503 GG, mean (SD)): 0.46 (0.25) %
- 20(S)-PPD AUClast/D (ABCB1 rs2032582 AA, mean (SD)): 0.78 (0.53)
- 20(S)-PPD Cmax/D (ABCB1 rs2032582 AA, mean (SD)): 0.03 (0.02)
- Ratio 20(S)-PPD/CK AUClast/D (ABCB1 rs2032582 AA, mean (SD)): 4.64 (7.42) %
- Ratio 20(S)-PPD/CK Cmax/D (ABCB1 rs2032582 AA, mean (SD)): 1.20 (1.55) %
- 20(S)-PPD Cmax/D (ABCB1 rs2032582 CA, mean (SD)): 0.03 (0.03)
- Ratio 20(S)-PPD/CK AUClast/D (ABCB1 rs2032582 CA, mean (SD)): 4.60 (7.08) %
- Ratio 20(S)-PPD/CK Cmax/D (ABCB1 rs2032582 CA, mean (SD)): 1.34 (2.13) %
- 20(S)-PPD AUClast/D (ABCB1 rs2032582 CC, mean (SD)): 0.92 (0.62)
- 20(S)-PPD Cmax/D (ABCB1 rs2032582 CC, mean (SD)): 0.03 (0.02)
- Ratio 20(S)-PPD/CK AUClast/D (ABCB1 rs2032582 CC, mean (SD)): 3.50 (2.84) %
- Ratio 20(S)-PPD/CK Cmax/D (ABCB1 rs2032582 CC, mean (SD)): 0.74 (0.49) %
- 20(S)-PPD AUClast/D (ABCC2 rs717620 CC, mean (SD)): 0.64 (0.51)
- 20(S)-PPD Cmax/D (ABCC2 rs717620 CC, mean (SD)): 0.02 (0.02)
- Ratio 20(S)-PPD/CK AUClast/D (ABCC2 rs717620 CC, mean (SD)): 3.02 (4.69) %
- Ratio 20(S)-PPD/CK Cmax/D (ABCC2 rs717620 CC, mean (SD)): 0.77 (0.99) %
- 20(S)-PPD AUClast/D (ABCC2 rs717620 CT, mean (SD)): 1.09 (1.02)
- 20(S)-PPD Cmax/D (ABCC2 rs717620 CT, mean (SD)): 0.04 (0.04)
- Ratio 20(S)-PPD/CK AUClast/D (ABCC2 rs717620 CT, mean (SD)): 6.00 (7.83) %
- Ratio 20(S)-PPD/CK Cmax/D (ABCC2 rs717620 CT, mean (SD)): 1.65 (2.39) %
- 20(S)-PPD AUClast/D (ABCC2 rs2273697 GA, mean (SD)): 0.81 (0.63)
- 20(S)-PPD Cmax/D (ABCC2 rs2273697 GA, mean (SD)): 0.03 (0.02)
- Ratio 20(S)-PPD/CK AUClast/D (ABCC2 rs2273697 GA, mean (SD)): 4.54 (6.68) %
- Ratio 20(S)-PPD/CK Cmax/D (ABCC2 rs2273697 GA, mean (SD)): 0.96 (1.36) %
- 20(S)-PPD AUClast/D (ABCC2 rs2273697 GG, mean (SD)): 0.83 (0.84)
- 20(S)-PPD Cmax/D (ABCC2 rs2273697 GG, mean (SD)): 0.03 (0.03)
- Ratio 20(S)-PPD/CK AUClast/D (ABCC2 rs2273697 GG, mean (SD)): 4.19 (6.15) %
- Ratio 20(S)-PPD/CK Cmax/D (ABCC2 rs2273697 GG, mean (SD)): 1.22 (1.87) %
- 20(S)-PPD AUClast/D (ABCC2 rs2756109 GG, mean (SD)): 0.61 (0.41)
- 20(S)-PPD Cmax/D (ABCC2 rs2756109 GG, mean (SD)): 0.02 (0.02)
- Ratio 20(S)-PPD/CK AUClast/D (ABCC2 rs2756109 GG, mean (SD)): 2.42 (1.84) %
- 20(S)-PPD AUClast/D (ABCC2 rs3740066 CC, mean (SD)): 0.64 (0.51)
- 20(S)-PPD Cmax/D (ABCC2 rs3740066 CC, mean (SD)): 0.02 (0.02)
- Ratio 20(S)-PPD/CK AUClast/D (ABCC2 rs3740066 CC, mean (SD)): 3.03 (4.8) %
- Ratio 20(S)-PPD/CK Cmax/D (ABCC2 rs3740066 CC, mean (SD)): 0.78 (1.02) %
- 20(S)-PPD AUClast/D (ABCC2 rs3740066 CT, mean (SD)): 1.06 (0.99)
- 20(S)-PPD Cmax/D (ABCC2 rs3740066 CT, mean (SD)): 0.04 (0.03)
- Ratio 20(S)-PPD/CK AUClast/D (ABCC2 rs3740066 CT, mean (SD)): 5.95 (7.51) %
- Ratio 20(S)-PPD/CK Cmax/D (ABCC2 rs3740066 CT, mean (SD)): 1.63 (2.29) %
- 20(S)-PPD AUClast/D (ABCC2 rs3740066 TT, n = 1): 0.58 (—)
- 20(S)-PPD Cmax/D (ABCC2 rs3740066 TT, n = 1): 0.01 (—)
- Ratio 20(S)-PPD/CK AUClast/D (ABCC2 rs3740066 TT, n = 1): 1.04 (—) %
- Ratio 20(S)-PPD/CK Cmax/D (ABCC2 rs3740066 TT, n = 1): 0.22 (—) %
- 20(S)-PPD AUClast/D (ABCC3 rs4148416 CC, mean (SD)): 0.77 (0.69)
- 20(S)-PPD Cmax/D (ABCC3 rs4148416 CC, mean (SD)): 0.03 (0.02)
- Ratio 20(S)-PPD/CK AUClast/D (ABCC3 rs4148416 CC, mean (SD)): 3.64 (5.23) %
- Ratio 20(S)-PPD/CK Cmax/D (ABCC3 rs4148416 CC, mean (SD)): 0.90 (1.07) %
- 20(S)-PPD AUClast/D (ABCC3 rs4148416 CT, mean (SD)): 0.99 (1.01)
- 20(S)-PPD Cmax/D (ABCC3 rs4148416 CT, mean (SD)): 0.04 (0.04)
- Ratio 20(S)-PPD/CK AUClast/D (ABCC3 rs4148416 CT, mean (SD)): 6.12 (8.47) %
- Ratio 20(S)-PPD/CK Cmax/D (ABCC3 rs4148416 CT, mean (SD)): 1.87 (2.85) %
- 20(S)-PPD AUClast/D (ABCC3 rs4793665 CT, mean (SD)): 0.61 (0.58)
- 20(S)-PPD Cmax/D (ABCC3 rs4793665 CT, mean (SD)): 0.02 (0.02)
- Ratio 20(S)-PPD/CK AUClast/D (ABCC3 rs4793665 CT, mean (SD)): 2.27 (2.88) %
- Ratio 20(S)-PPD/CK Cmax/D (ABCC3 rs4793665 CT, mean (SD)): 0.54 (0.52) %
- 20(S)-PPD AUClast/D (ABCC3 rs4793665 TT, mean (SD)): 0.89 (0.82)
- 20(S)-PPD Cmax/D (ABCC3 rs4793665 TT, mean (SD)): 0.03 (0.03)
- Ratio 20(S)-PPD/CK AUClast/D (ABCC3 rs4793665 TT, mean (SD)): 4.86 (6.83) %
- Ratio 20(S)-PPD/CK Cmax/D (ABCC3 rs4793665 TT, mean (SD)): 1.32 (1.92) %
- 20(S)-PPD AUClast/D (ABCC3 rs12051822 GA, mean (SD)): 1.17 (0.94)
- 20(S)-PPD Cmax/D (ABCC3 rs12051822 GA, mean (SD)): 0.04 (0.03)
- Ratio 20(S)-PPD/CK AUClast/D (ABCC3 rs12051822 GA, mean (SD)): 6.84 (8.31) %
- Ratio 20(S)-PPD/CK Cmax/D (ABCC3 rs12051822 GA, mean (SD)): 1.44 (1.56) %
- 20(S)-PPD AUClast/D (ABCC3 rs12051822 GG, mean (SD)): 0.74 (0.72)
- 20(S)-PPD Cmax/D (ABCC3 rs12051822 GG, mean (SD)): 0.03 (0.03)
- Ratio 20(S)-PPD/CK AUClast/D (ABCC3 rs12051822 GG, mean (SD)): 3.60 (5.48) %
- Ratio 20(S)-PPD/CK Cmax/D (ABCC3 rs12051822 GG, mean (SD)): 1.09 (1.81) %
- 20(S)-PPD AUClast/D [1]: 2.65 (1.59)
- 20(S)-PPD Cmax/D [1]: 0.09 (0.03)
- Ratio 20(S)-PPD/CK AUClast/D [1]: 20.61 (14.96) %
- Ratio 20(S)-PPD/CK Cmax/D [1]: 4.33 (2.43) %
- 20(S)-PPD AUClast/D (ABCC4 rs1151471 TC, mean (SD)): 0.99 (0.81)
- 20(S)-PPD Cmax/D (ABCC4 rs1151471 TC, mean (SD)): 0.04 (0.03)
- Ratio 20(S)-PPD/CK AUClast/D (ABCC4 rs1151471 TC, mean (SD)): 5.99 (7.30) %
- Ratio 20(S)-PPD/CK Cmax/D (ABCC4 rs1151471 TC, mean (SD)): 1.83 (2.49) %
- 20(S)-PPD AUClast/D (ABCC4 rs1151471 TT, mean (SD)): 0.58 (0.54)
- 20(S)-PPD Cmax/D (ABCC4 rs1151471 TT, mean (SD)): 0.02 (0.02)
